# Source: the array DNA melting data of Ke et al. (doi:10.1101/2024.01.08.574731)
# Tests used:
# [1] = melting temperature; fluorescence melt of hairpins on a sequencing array, two-state fit, raised by 9.35 °C to match UV melts; conditions: sodium 0.088 M
# Summary of the method: (§1)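 Library hairpins on a sequenced MiSeq flow cell carried annealed Cy3 and quencher oligos, and their Cy3 fluorescence was imaged in 50 mM Na-HEPES pH 8.0 with 25 mM NaCl, in 2.5 °C steps up to 60 °C. Signals were normalised to Cy3 before quenching and to control constructs. Melting temperature and folding enthalpy were obtained from bootstrapped two-state fits, combined by inverse-variance weighting across four replicates, and the fitted temperatures were then raised by 9.35 °C to match UV melts.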
# [2] = folding enthalpy; higher = less favourable; fluorescence melt of hairpins on a sequencing array, two-state fit; conditions: sodium 0.088 M
# Summary of the method: as §1
Sequence,Tm [1] [°C],folding enthalpy [2] [kcal/mol]
GAAAGTGGAAACGCTTTC (((((.(....).))))),44.2,-27.6
GAAATACGAAAGTACTTC (((.(((....))).))),29.5,-15.7
GAAATCCGAAAGGAATTC (((.(((....))).))),40.9,-28.1
GAAATCGGAAACGACTTC (((.(((....))).))),32.4,-24.8
GAAATCGGAAACGGTTTC ((((.((....)).)))),46.5,-31.6
GAAATGAAAATTTC (((((....))))),30.1,-12.2
GAAATGCGAAAGCACTTC (((.(((....))).))),40.7,-17.1
GAAATGCGAAAGCATTC (((.(((....)))))),45.6,-10.9
GAAATGGCGAAAGCCTTC (((..(((....)))))),23,-7.87
GAAATGGGAAACCATTTC (((((((....))))))),53.9,-37.5
GAACAAGAAATTGTTC ((((((....)))))),45.1,-26.4
GAACACGAAAGTGATTC ((((((....))).))),37.2,-18.1
GAACACGAAAGTGCGTTC ((((((....)))..))),31.2,-13
GAACACGAAAGTGTCTTC ((((((....)))..))),52.8,-24.3
GAACACGAAAGTGTGTTC ((((((....)))..))),50,-17.8
GAACACGGAAACGTGTCC (.(((((....))))).),45.2,-11.2
GAACATGGAAACGTGTTC (((((.(....).))))),44.8,-40.1
GAACCCGAAAGGGACTTC ((((((....)))..))),42.9,-20.2
GAACCCGAAAGGGATTC ((((((....))).))),46.4,-14.4
GAACCCGAAAGGGCTTTC ((((((....)))..))),33.8,-10.4
GAACCCGAAAGGGTCTTC ((((((....)))..))),61.9,-22.8
GAACCTGGAAACAGGTCC (.(((((....))))).),40.9,-15.9
GAACCTGGAAACAGGTTC (((((((....))))))),65.5,-36.9

Sequence,Tm [1] [°C],folding enthalpy [2] [kcal/mol]
GAACGACGAAAGTCTTC (((.(((....)))))),34.8,-15.3
GAACGCCGAAAGGCATTC (((.(((....))).))),43.3,-17.8
GAACGCCGAAAGGCTTTC (((.(((....))).))),44.2,-17.9
GAACGCGAAAGCGGGTTC ((((((....)))..))),47.1,-11.9
GAACGCGAAAGCGTATTC ((((((....)))..))),35.8,-7.69
GAACGCGAAAGCGTCTTC ((((((....)))..))),62.6,-21.6
GAACGCGAAAGCGTTTC ((((((....))).))),57.7,-10.7
GAACGGCCGAAAGGCTTC (((..(((....)))))),21.1,-7.62
GAACGGGGAAACCCGTTC (((((((....))))))),67.9,-34.2
GAACGTGAAAACGTTC ((((((....)))))),58.1,-34
GAACGTGGAAACACGCTC ((.((((....)))).)),44,-18.2
GAACGTGGAAACACGTTC (((((((....))))))),66.3,-31.6
GAACTCGGAAACAAGTTC (((((.(....).))))),34,-22.7
GAACTCGGAAACGAATTC (((.(((....))).))),31.7,-27.5
GAACTGCGAAAGCACTTC (((.(((....))).))),28.4,-10.9
GAACTGGGAAACTAGTTC (((((.(....).))))),42.4,-37.9
GAACTTGAAAAAGTTC ((((((....)))))),49.7,-28.8
GAAGAACGAAAGTTGTTC (((.(((....))).))),41.4,-32.7
GAAGACACGAAAGTGTTC (((..(((....)))))),31.9,-10.1
GAAGACCGAAAGGTATTC (((.(((....))).))),50.8,-32.5
GAAGACCGAAAGGTTTC (((.(((....)))))),37,-13.9
GAAGACGAAAGTCTTC ((((((....)))))),64.5,-37.7
GAAGAGCGAAAGCTGTTC (((.(((....))).))),49.2,-24.9
